Experimental data reported in ChEMBL document CHEMBL1142879, “Synthesis and biological evaluation of dialkylsubstituted maleic anhydrides as novel inhibitors of Cdc25 dual specificity phosphatases” (Eur J Med Chem, 2007).

What was measured:
[1] = biological target: T1, M-phase inducer phosphatase 3 (Homo sapiens, UniProt P30307); test: Inhibition of human GST-Cdc25C expressed in Escherichia coli BL21(DE3)
T1 sequence (P30307 whole entry): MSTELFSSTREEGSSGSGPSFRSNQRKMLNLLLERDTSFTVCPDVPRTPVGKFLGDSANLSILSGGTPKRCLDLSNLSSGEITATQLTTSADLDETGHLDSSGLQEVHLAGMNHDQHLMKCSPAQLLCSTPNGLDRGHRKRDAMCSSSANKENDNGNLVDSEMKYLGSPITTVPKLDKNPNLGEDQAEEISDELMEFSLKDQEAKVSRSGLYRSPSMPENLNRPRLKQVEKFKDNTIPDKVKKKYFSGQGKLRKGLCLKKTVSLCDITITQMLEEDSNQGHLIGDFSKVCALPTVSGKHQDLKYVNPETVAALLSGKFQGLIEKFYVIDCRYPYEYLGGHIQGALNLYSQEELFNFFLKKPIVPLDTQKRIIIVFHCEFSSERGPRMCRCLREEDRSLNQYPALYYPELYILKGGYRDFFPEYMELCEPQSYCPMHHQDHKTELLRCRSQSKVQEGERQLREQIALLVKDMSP
Outline: (§1)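 GST fusion proteins (full-length Cdc25A and Cdc25C; Cdc25B catalytic domain) were expressed in E. coli grown with ampicillin and induced with IPTG at OD600 0.4–0.6 for 5 h. They were purified on glutathione-agarose. Activity was measured with p-nitrophenyl phosphate as substrate across a range of inhibitor concentrations. IC50 is the mean ± SD of at least two independent experiments, each with four determinations per concentration.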

[2] = biological target: T2, M-phase inducer phosphatase 2 (Homo sapiens, UniProt P30305); test: Inhibition of human GST-Cdc25B expressed in Escherichia coli BL21(DE3); outline: as §1
T2 sequence (P30305 whole entry): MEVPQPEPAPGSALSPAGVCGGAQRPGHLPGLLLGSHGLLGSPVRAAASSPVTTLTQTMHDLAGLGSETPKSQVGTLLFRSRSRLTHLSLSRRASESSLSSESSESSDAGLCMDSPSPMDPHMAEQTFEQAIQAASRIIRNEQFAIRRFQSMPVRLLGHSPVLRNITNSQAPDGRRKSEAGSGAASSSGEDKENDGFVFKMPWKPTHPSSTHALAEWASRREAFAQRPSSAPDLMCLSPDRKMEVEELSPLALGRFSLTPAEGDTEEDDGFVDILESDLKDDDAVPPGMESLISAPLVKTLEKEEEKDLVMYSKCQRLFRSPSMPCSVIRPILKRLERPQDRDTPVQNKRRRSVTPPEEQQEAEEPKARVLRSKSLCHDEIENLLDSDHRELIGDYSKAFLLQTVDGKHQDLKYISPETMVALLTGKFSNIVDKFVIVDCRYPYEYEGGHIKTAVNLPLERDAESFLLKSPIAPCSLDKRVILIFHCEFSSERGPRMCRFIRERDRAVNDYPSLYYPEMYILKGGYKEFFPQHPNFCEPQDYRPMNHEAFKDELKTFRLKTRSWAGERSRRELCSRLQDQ

[3] = Inhibition of horse liver alkaline phosphatase; set-up: species or system Equus caballus
Outline: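 Phosphatase activity was read with p-nitrophenyl phosphate as substrate, following a previously described method.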

[4] = biological target: T3, M-phase inducer phosphatase 1 (Homo sapiens, UniProt P30304); test: Inhibition of human GST-Cdc25A expressed in Escherichia coli BL21(DE3); outline: as §1
T3 sequence (P30304 whole entry): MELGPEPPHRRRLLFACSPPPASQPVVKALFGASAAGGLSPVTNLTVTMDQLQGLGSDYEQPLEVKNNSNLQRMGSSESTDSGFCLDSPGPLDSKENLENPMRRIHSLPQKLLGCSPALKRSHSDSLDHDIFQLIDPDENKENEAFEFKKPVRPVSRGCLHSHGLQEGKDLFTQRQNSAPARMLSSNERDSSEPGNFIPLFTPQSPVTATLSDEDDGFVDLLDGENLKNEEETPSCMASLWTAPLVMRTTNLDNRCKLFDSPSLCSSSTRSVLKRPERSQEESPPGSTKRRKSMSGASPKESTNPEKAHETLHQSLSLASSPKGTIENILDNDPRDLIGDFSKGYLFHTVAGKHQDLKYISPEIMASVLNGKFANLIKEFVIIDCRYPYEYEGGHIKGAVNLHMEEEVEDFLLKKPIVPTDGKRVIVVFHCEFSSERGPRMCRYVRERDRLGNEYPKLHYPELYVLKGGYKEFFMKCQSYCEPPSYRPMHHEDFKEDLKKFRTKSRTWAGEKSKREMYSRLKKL

CCCCCCC1=C(CCC(=O)O)C(=O)OC1=O
IC50 [1]: > 100 µM | IC50 [2]: > 100 µM | IC50 [3]: > 100 µM | IC50 [4]: > 100 µM

CCCCCCCCC1=C(CCC(=O)O)C(=O)OC1=O
IC50 [1]: > 100 µM | IC50 [2]: > 100 µM | IC50 [3]: > 100 µM | IC50 [4]: > 100 µM

CCCCCCCCCCC1=C(CCC(=O)O)C(=O)OC1=O
IC50 [1]: 53.9 µM | IC50 [2]: 55.2 µM | IC50 [3]: > 100 µM | IC50 [4]: 44.4 µM

CCCCCCCCCCCCCC1=C(CCC(=O)O)C(=O)OC1=O
IC50 [1]: 5.7 µM | IC50 [2]: 8.7 µM | IC50 [3]: > 100 µM | IC50 [4]: 8.1 µM

CCCCCCCCCCCCCCC1=C(CCC(=O)O)C(=O)OC1=O
IC50 [1]: 12.6 µM | IC50 [2]: 11.6 µM | IC50 [3]: > 100 µM | IC50 [4]: 6.3 µM

CCCCCCCCCCCCCCCCCC1=C(CCC(=O)O)C(=O)OC1=O
IC50 [3]: > 100 µM

CCCCCCCC/C=C\CCCCCCCC1=C(CCC(=O)O)C(=O)OC1=O
IC50 [1]: 8.8 µM | IC50 [2]: 6.7 µM | IC50 [3]: > 100 µM | IC50 [4]: 4.5 µM

CCCCCCCCCC1=C(CCC(=O)O)C(=O)OC1=O
IC50 [1]: > 100 µM | IC50 [2]: > 100 µM | IC50 [3]: > 100 µM | IC50 [4]: > 100 µM

CCCCCCCCCCCC1=C(CCC(=O)O)C(=O)OC1=O
IC50 [1]: > 100 µM | IC50 [2]: 47.7 µM | IC50 [3]: > 100 µM | IC50 [4]: 44.3 µM

CCCCCCCCCCCCCCCC1=C(CCC(=O)O)C(=O)OC1=O
IC50 [1]: 8.6 µM | IC50 [2]: 7.6 µM | IC50 [3]: > 100 µM | IC50 [4]: 4.7 µM
